The subject of one assay is CCRF-CEM. Put plainly: In vitro antitumor activity against human lymphoblastic leukemia cells. It is filed as functional. Conditions: read-out: ID50 (the source's name). The procedure, abridged:
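Human lymphoblastic leukemia CCRF-CEM cells grown in suspension culture; growth inhibition in vitro; ID50 (ng/mL) reported as the 50% inhibitory dose.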

For assay [1], the system named is P388. The experiment in a line: Median survival time of the P388 cells implanted CDF1 male mice in vivo. The format is functional, Mus musculus. The procedure, abridged:
(§1)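 CDF1 male mice, groups of seven, given 10^6 P388 cells ip on day 0; drug ip in 5% DMSO–saline on days 1, 5 and 9; controls received vehicle; range of doses tested, optimal nontoxic dose listed; median survival time; %ILS = (treated − control)/control × 100; average of two or more experiments.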

Assay [2] has as its system P388. The experiment in a line: Percent of increased life span of P388 cells implanted CDF1 male mice. The format is functional, Mus musculus. The procedure, abridged:
as §1

The test system of assay [3] is P388. The experiment in a line: Optimal dose for antitumor activity was measured in P388 cells of CDF1 male mice in vivo; Highest dose tested. It is filed as functional, Mus musculus. The procedure, abridged:
as §1

Assay [4] concerns Calf thymus DNA. Put plainly: Apparent binding constant calf thymus DNA-drug complex. It is filed as nucleic-acid assay. The settings on record: Bos taurus. The procedure, abridged: (§2)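 Calf thymus DNA; spectral titration; binding isotherms in 0.01 M phosphate buffer, pH 7.0, 20 °C; Kapp (per base pair) and Bapp (drug binding sites per base pair) taken from Scatchard plot.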
The subject of assay [5] is P388. Put plainly: Concentration required for 50% inhibition of incorporation of labeled thymidine by p388 cells for synthesis of DNA (in vitro); e indicates values are high and variable. The format is functional, cell-based. The settings on record: Mus musculus.
For assay [6], the system named is P388. The experiment in a line: Concentration required for 50% inhibition of incorporation of labeled uridine by P388 cells for the synthesis of RNA (in vitro); e indicates values are high and variable. The format is functional, cell-based. The settings on record: Mus musculus.
In assay [7] the test system is Calf thymus DNA. Put plainly: Apparent number of binding sites per base pairs in DNA; Not measurable. The settings on record: Bos taurus. The format is nucleic-acid assay. The procedure, abridged:
as §2

Molecules are shown by their SMILES. ≈ marks a conversion by molar mass, not a printed value.

Broadly, the ILS is how much longer treated animals lived than controls. Lower therefore signals a small benefit in survival.

In the case of `CCCCCCNc1c(C(=O)N[C@@H]2C(=O)N[C@H](C(C)C)C(=O)N3CCC[C@H]3C(=O)N(C)CC(=O)N(C)[C@@H](C(C)C)C(=O)O[C@@H]2C)c2nc3c(C(=O)N[C@@H]4C(=O)N[C@H](C(C)C)C(=O)N5CCC[C@H]5C(=O)N(C)CC(=O)N(C)[C@@H](C(C)C)C(=O)O[C@@H]4C)ccc(C)c3oc-2c(C)c1=O`, the IC50 in the assay with CCRF-CEM is 3 µg/mL (≈ 2.24 µM). The MST in the assay on P388 [1] worked out at 11 days. The compound also registered an ILS in the assay on P388 [2] of 0%. Besides, in the assay on P388 [3], the Highest dose tested stood at 1.2 mg/kg.

For the compound `CCCCCNc1c(C(=O)N[C@@H]2C(=O)N[C@H](C(C)C)C(=O)N3CCC[C@H]3C(=O)N(C)CC(=O)N(C)[C@@H](C(C)C)C(=O)O[C@@H]2C)c2nc3c(C(=O)N[C@@H]4C(=O)N[C@H](C(C)C)C(=O)N5CCC[C@H]5C(=O)N(C)CC(=O)N(C)[C@@H](C(C)C)C(=O)O[C@@H]4C)ccc(C)c3oc-2c(C)c1=O`, the IC50 in the assay on CCRF-CEM is 1.6 µg/mL (≈ 1.21 µM). In addition, the MST in the assay on P388 [1] was 13 days. In addition, in the assay on P388 [2], the ILS is recorded as 18%. Besides, the Highest dose tested in the assay with P388 [3] amounted to 1.15 mg/kg.

`Cc1c2oc3c(C)c(OCc4ccc(Cl)cc4)cc(C(=O)N[C@@H]4C(=O)N[C@H](C(C)C)C(=O)N5CCC[C@@H]5C(=O)N(C)CC(=O)N(C)[C@@H](C(C)C)C(=O)O[C@@H]4C)c3nc-2c(C(=O)N[C@H]2C(=O)N[C@@H](C(C)C)C(=O)N3CCC[C@H]3C(=O)N(C)CC(=O)N(C)[C@H](C(C)C)C(=O)O[C@H]2C)c(N)c1=O`: the K app in the assay with Calf thymus DNA [4] was 100000 M⁻¹. For the same compound, the ED50 result is “High and variable values” in the assay on P388 [5]; “High and variable values” in the assay with P388 [6]. Also, the Bapp entry with Calf thymus DNA [7] is reported as “Not measurable”.

As for `Cc1c2oc3c(C)c(OCc4ccc([N+](=O)[O-])cc4)cc(C(=O)N[C@@H]4C(=O)N[C@H](C(C)C)C(=O)N5CCC[C@@H]5C(=O)N(C)CC(=O)N(C)[C@@H](C(C)C)C(=O)O[C@@H]4C)c3nc-2c(C(=O)N[C@H]2C(=O)N[C@@H](C(C)C)C(=O)N3CCC[C@H]3C(=O)N(C)CC(=O)N(C)[C@H](C(C)C)C(=O)O[C@H]2C)c(N)c1=O`, in the assay on Calf thymus DNA [4], the K app is 100000 M⁻¹. For the same compound, the ED50 result was “High and variable values” in the assay on P388 [5]; “High and variable values” in the assay on P388 [6]. For the same compound, the Bapp result in the assay with Calf thymus DNA [7] is listed as “Not measurable”.

Take `CCCCCCCCCNc1c(C(=O)N[C@@H]2C(=O)N[C@H](C(C)C)C(=O)N3CCC[C@H]3C(=O)N(C)CC(=O)N(C)[C@@H](C(C)C)C(=O)O[C@@H]2C)c2nc3c(C(=O)N[C@@H]4C(=O)N[C@H](C(C)C)C(=O)N5CCC[C@H]5C(=O)N(C)CC(=O)N(C)[C@@H](C(C)C)C(=O)O[C@@H]4C)ccc(C)c3oc-2c(C)c1=O`: the IC50 in the assay with CCRF-CEM came to 11 µg/mL (≈ 7.96 µM). The compound further had an MST in the assay with P388 [1] of 10 days. In the assay on P388 [3], this compound yielded a Highest dose tested of 1.8 mg/kg.

`CCCCCCCCCCCNc1c(C(=O)N[C@@H]2C(=O)N[C@H](C(C)C)C(=O)N3CCC[C@H]3C(=O)N(C)CC(=O)N(C)[C@@H](C(C)C)C(=O)O[C@@H]2C)c2nc3c(C(=O)N[C@@H]4C(=O)N[C@H](C(C)C)C(=O)N5CCC[C@H]5C(=O)N(C)CC(=O)N(C)[C@@H](C(C)C)C(=O)O[C@@H]4C)ccc(C)c3oc-2c(C)c1=O`: in the assay on CCRF-CEM, the IC50 is more than 15 µg/mL. This compound came in with an MST with P388 [1] of 10 days. In the assay with P388 [3], this compound had a Highest dose tested of 1.15 mg/kg.

With `Cc1c2oc3c(C)c(OCc4ccc(Cl)c(Cl)c4)cc(C(=O)N[C@@H]4C(=O)N[C@H](C(C)C)C(=O)N5CCC[C@@H]5C(=O)N(C)CC(=O)N(C)[C@@H](C(C)C)C(=O)O[C@@H]4C)c3nc-2c(C(=O)N[C@H]2C(=O)N[C@@H](C(C)C)C(=O)N3CCC[C@H]3C(=O)N(C)CC(=O)N(C)[C@H](C(C)C)C(=O)O[C@H]2C)c(N)c1=O`, in the assay on Calf thymus DNA [4], the K app was 10000 M⁻¹. The ED50 result was “High and variable values” with P388 [5]; “High and variable values” in the assay with P388 [6]. For the same compound, in the assay on Calf thymus DNA [7], the Bapp entry is recorded as “Not measurable”.

The record behind these values is ChEMBL document CHEMBL1121923, “N2- and C-7 substituted actinomycin D analogues: synthesis, DNA-binding affinity, and biochemical and biological properties. Structure-activity relationship” (J Med Chem, 1981).
